Some results are limits rather than exact numbers.

Common to all, as to type: functional, cell-based
One assay relates to MDA-MB-435. Briefly: Cytotoxicity against human MDA-MB-435 cells after 72 hrs by MTT assay. To be noted: MDA-MB-435, 72 h. In a few lines:
(§1)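 Cells grown in RPMI 1640 with 10% FBS, 2 mM glutamine, streptomycin and penicillin at 37 C, 5% CO2. Seeded at 10^5 cells/well (adherent) or 0.3 × 10^6 cells/well (suspension). After 24 h, compounds in DMSO (0.39-25 μg/mL) added; doxorubicin (0.01-0.58 μg/mL) as positive control. After 69 h, MTT 0.5 mg/mL for 3 h. Formazan dissolved in DMSO, A595 read, IC50 by nonlinear regression.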

The test system of the next assay is SF-295. Briefly: Cytotoxicity against human SF295 cells after 72 hrs by MTT assay. To be noted: SF-295, 72 h. In outline:
as §1
(Formazan colour is commonly taken as a measure of viable cells.)

Another assay has as its system HL-60. Briefly: Cytotoxicity against human HL60 cells after 72 hrs by MTT assay. To be noted: HL-60, 72 h. In outline:
as §1

For a further assay, the system named is HCT-8. Briefly: Cytotoxicity against human HCT8 cells after 72 hrs by MTT assay. To be noted: HCT-8, 72 h. In outline: as §1

Take `C=CC(=C)CC[C@]1(C)[C@H](C)[C@@H](OC(=O)/C=C\C=C\CCCCC)[C@H](OC(C)=O)[C@@]23C(=C[C@H](O)C[C@@H]12)[C@@H](OC(C)=O)O[C@@H]3OC(C)=O` (relative stereo) [CASEARUPESTRIN D]: the half-maximal inhibitory concentration (IC50) with MDA-MB-435 turned out to be 930 nM; in the assay on SF-295, 430 nM; in the assay on HL-60 it was 250 nM; with HCT-8 it was 250 nM.

`COc1cccc2c1C(=O)c1c(O)c3c(c(O)c1C2=O)C[C@@](O)(C(=O)CO)C[C@@H]3O[C@H]1C[C@H](N)[C@H](O)[C@H](C)O1` [DOXORUBICIN]: the IC50 in the assay with SF-295 came out at 400 nM; in the assay on HL-60, 40 nM.

`C=CC(=C)CC[C@]1(C)[C@H](C)[C@@H](OC(=O)/C=C\C=C\CCCCC)[C@H](O)[C@@]23C(=C[C@H](O)C[C@@H]12)[C@@H](OC(C)=O)O[C@@H]3OC(C)=O` (relative stereo) [CASEARUPESTRIN B]: the IC50 with MDA-MB-435 is 1300 nM; in the assay with SF-295 it was 800 nM; in the assay with HL-60 it was 850 nM; in the assay with HCT-8 it was 280 nM.

With `C=CC(=C)CC[C@]1(C)[C@H](C)[C@@H](OC(C)=O)[C@H](OC(=O)/C=C\C=C\CCCCC)[C@@]23C(=C[C@H](OC(C)=O)C[C@@H]12)[C@@H](OC(C)=O)O[C@@H]3OC(C)=O`, the IC50 with MDA-MB-435 is more than 5000 nM; with SF-295 it was more than 5000 nM; in the assay on HL-60, 4300 nM; in the assay on HCT-8, more than 5000 nM.

Consider `C=CC(=C)CC[C@]1(C)[C@H](C)[C@@H](OC(=O)/C=C\C=C\CCCCC)[C@H](OC(C)=O)[C@@]23C(=C[C@H](OC(C)=O)C[C@@H]12)[C@@H](OC(C)=O)O[C@@H]3OC(C)=O`, for which the IC50 with MDA-MB-435, with SF-295, in the assay with HL-60 and in the assay with HCT-8 was more than 5000 nM each time.

For the compound `C=CC(=C)CC[C@]1(C)[C@H](C)[C@@H](O)[C@H](OC(=O)/C=C\C=C\CCCCC)[C@@]23C(=C[C@H](O)C[C@@H]12)[C@@H](OC(C)=O)O[C@@H]3OC(C)=O` (relative stereo) [CASEARUPESTRIN A], the IC50 with MDA-MB-435 came out at 360 nM; in the assay with SF-295, 360 nM; in the assay on HL-60, 100 nM; in the assay with HCT-8, 130 nM.

For `C=CC(=C)CC[C@]1(C)[C@H](C)[C@@H](OC(=O)/C=C\C=C\CCCCC)[C@H](O)[C@@]23C(=C[C@H](O)C[C@@H]12)[C@@H](OC)O[C@@H]3OC(C)=O` (relative stereo) [CASEARUPESTRIN C], the IC50 with MDA-MB-435, in the assay with SF-295, in the assay with HL-60 and in the assay with HCT-8 was more than 5000 nM in each case.

In general, IC50 refers to the concentration that inhibits the measured activity by half. The low end stands for greater potency, the high end for weaker potency.

The values are drawn from ChEMBL document CHEMBL1772998, “Cytotoxic clerodane diterpenes from Casearia rupestris” (J Nat Prod, 2011).
